A selection: hits, their analogues and other compounds. The true share with any hit is near 1.6%.
PKA-R2B activ: activates the human PKA-R2B holoenzyme complex; P22694+P31323; activation, % at 11.4 µM; PKA-R2B holoenzyme dissociation, Cy5-IP20 fluorescence polarization; R2B truncated from residue 108, S112A mutant; 0% DMSO only, 100% 113 µM cGMP; actives 0.079% (n = 340,000);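 active = activation above a cutoff set at the mean over all compounds plus 3 SD, cut at about 18% in these data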;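 note: higher means more holoenzyme dissociation and a rise in polarization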
CSN inh: CSN deneddylation inhibition. Q92905. inhibition, % at 12.5 µM. Purified CSN, SCF-Nedd8-OG deneddylation, fluorescence polarization. actives 0.38% (n = 360,000);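 active = pattern-corrected inhibition above about 35%, with an unprinted fluorescence ratio check between 0.5 and 1.5, limit read from the data, passing the limit was not always enough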;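 note: 0% = enzyme with substrate and 100% = substrate without enzyme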
Target sequence (Q92905 whole entry, looked up, one chain of several): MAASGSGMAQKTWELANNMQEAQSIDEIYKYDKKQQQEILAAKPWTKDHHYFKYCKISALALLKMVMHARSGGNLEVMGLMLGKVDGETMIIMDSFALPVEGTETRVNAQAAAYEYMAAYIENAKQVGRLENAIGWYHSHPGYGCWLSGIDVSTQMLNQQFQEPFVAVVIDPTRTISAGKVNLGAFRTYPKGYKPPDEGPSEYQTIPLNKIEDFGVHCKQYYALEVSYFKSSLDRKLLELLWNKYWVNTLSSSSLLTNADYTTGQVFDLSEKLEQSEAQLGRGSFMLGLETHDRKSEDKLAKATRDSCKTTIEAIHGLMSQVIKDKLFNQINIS
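Assay system: purified human Csn5 enzyme expressed in HEK293T cells; Input: 0.24 nM Csn5 enzyme, final concentration; Reagent: 10 nM SCFSkp2-Nedd8OG; Compound dosing: 12.5 µM single point; Times: reaction 90 min, room temperature; Technique: fluorescence polarization readout.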
Rpn11 inh: blocks the human proteasome subunit Rpn11; O00487; human 26S proteasome, Ub4-pepOG fluorescence polarization; 20S core pre-blocked with epoxomicin; calls only at 20 µM; actives 0.59% (n = 360,000); AID 588493;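 active = inhibition at 20 µM, scaled to each plate's controls, above about 33%, limit read from the data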
Target sequence (O00487 whole entry, looked up): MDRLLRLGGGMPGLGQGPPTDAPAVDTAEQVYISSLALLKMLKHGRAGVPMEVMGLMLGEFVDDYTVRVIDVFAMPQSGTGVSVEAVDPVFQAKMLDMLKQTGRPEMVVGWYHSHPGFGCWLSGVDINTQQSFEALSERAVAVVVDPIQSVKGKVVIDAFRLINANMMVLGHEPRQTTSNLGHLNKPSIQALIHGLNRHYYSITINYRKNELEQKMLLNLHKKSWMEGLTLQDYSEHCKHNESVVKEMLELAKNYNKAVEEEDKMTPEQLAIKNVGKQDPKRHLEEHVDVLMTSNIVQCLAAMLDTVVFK
HNF4A DNA FP: change in binding of human HNF4 alpha to DNA. HNF4a-FITC DNA binding, fluorescence polarization, 1 h. activity change, % at 10 µM. actives 0.3% (n = 360,000). AID 1224865; in the data active = activity change above about 30%, passing the limit was not always enough
TPT1 inhibitor: blocks Candida albicans tRNA 2'-phosphotransferase; inhibition, % at 5 µM; recombinant caTPT1, FP RNA substrate dephosphorylation; actives 0.81% (n = 300,000);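 active = inhibition above the mean of all tested compounds plus 3 SD, set per screening campaign, cut at about 24% in these data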;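 note: plate controls were DMSO alone for no effect and ferristatin control at 100 nM for full effect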
PKA-R1A act: activators of PKA-R1A complex | P00514+P68181 | PKA-R1A dissociation, Cy5-IP20 fluorescence polarization; scaled: DMSO 0%, 113 µM cGMP 100% | activation, % at 11.4 µM | actives 0.083% (n = 340,000);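 active = percent activation above the mean of all tested compounds plus 3 SD, cut at about 19% in these data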;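 note: higher means more PKAc released from R1A so a rise in polarization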
R1A FP artifact: fluorescence polarization artifact in PKA-R1A activator counter-screen; shares compounds with PKA-R1A act; actives 7% (n = 280); activation, % at 11.4 µM; AID 504799; Cy5-IP20 peptide alone, fluorescence polarization artifact counterscreen;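 active = mean activation over triplicate runs exceeds the adjusted cutoff derived for the parent primary screen, cut at about 19% in these data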;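 note: no PKA protein present so any polarization rise reflects compound interference; 0% = tracer peptide mix alone and 100% = mix with added PKA catalytic subunit; higher means stronger polarization artifact and likely false positive in parent screen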
PKA-R1A act conf: PKA-R1A complex activation, confirmation; shares compounds with PKA-R1A act; Cy5-IP20 fluorescence polarization, PKA-R1A holoenzyme dissociation; activation, % at 11.4 µM; actives 9% (n = 280); AID 504800;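 active = mean activation over replicate wells exceeds the adjusted hit threshold taken from the earlier primary screen, cut at about 20% in these data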;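 note: 0% = holoenzyme mix with DMSO only and 100% = cGMP-activated control wells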
Rpn11 confirm: Rpn11 inhibition confirmation, single concentration | AID 602318 | shares compounds with Rpn11 inh | inhibition, % at 20 µM | actives 29% (n = 1,900) | purified human 26S proteasome, Ub4-pepOG fluorescence polarization; proteasome pretreated with epoxomicin
MMP-2 counter: MMP-2 (human) inhibition counter-screen; shares compounds with Rpn11 inh; recombinant MMP-2, FRET peptide cleavage fluorescence; inhibition, % at 20 µM; actives 4% (n = 1,900); AID 602330;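 note: human MMP-2 activated beforehand with APMA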
Thrombin FP: blocks bovine thrombin, flagging nonselective RPN11 hits | shares compounds with Rpn11 inh | bovine thrombin cleavage of Ub4-pepOG, fluorescence polarization | inhibition, % at 20 µM | actives 13% (n = 1,900) | AID 602333;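 active = mean inhibition at least 40% at 20 µM, or signal 3 deviations below plate average, so some actives read negative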;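 note: plate controls were thrombin with DMSO for no effect and buffer wells lacking thrombin for full effect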
Numbers without * were called inactive; i = inactive; x = not tested or not shown; + = active, no number. Cut-off read from the data, not from the text of the source, unless noted: active = inhibition above about 40%; inactive = the rest.

SMILES	PKA-R2B activ	CSN inh	Rpn11 inh	HNF4A DNA FP	TPT1 inhibitor	PKA-R1A act	Rpn11 confirm	MMP-2 counter	Thrombin FP	others
O=C(C1CCCCC1)N1C[C@@H](n2cc(-c3ccc(F)cc3)nn2)[C@H](O)C[C@@H]1c1ccc(Cl)cc1	-3.0	5.1	i	-4.0	x	-11.9	x	x	x
COC(=O)c1ccccc1OCCCOc1ccc(C=O)cc1OC	2.1	1.9	i	0.3	-5.8	-4.5	x	x	x
Cc1[nH]c(=O)[nH]c(=O)c1S(=O)(=O)Nc1ccc(S(N)(=O)=O)cc1	4.1	1.9	i	0.2	-0.3	19.8*	x	x	x	R1A FP artifact=0.2;PKA-R1A act conf=4.8
Cc1cccc(CN2C(=O)N/C(=C/c3cc(C)n(-c4cc(C)ccn4)c3C)C2=O)c1	-12.2	10.1	i	3.3	-0.3	-16.0	x	x	x
Cc1ccc2c(ccc[n+]2CC(=O)c2ccccc2)c1	2.5	2.2	i	-2.7	9.7	-7.5	x	x	x
CCOC(=O)N1CCc2c(sc3ncn(C)c(=O)c23)C1	-0.2	-0.9	i	-0.9	-0.4	19.1*	x	x	x	R1A FP artifact=-3.9;PKA-R1A act conf=0.1
COc1ccc(/C=C2\Oc3cc(OCC(=O)N4CCC(C(=O)O)CC4)ccc3C2=O)c(OC)c1OC	2.0	-2.5	i	4.0	2.2	10.4	x	x	x
CC1(C)C2CCC(C2)C1C/C=N/NC(N)=S (stereo unspecified)	-10.6	-1.9	i	0.7	-0.9	-6.9	x	x	x
O=c1c2c3nc4ccccc4nc3n(-c3ccc4c(c3)OCCO4)c2ncn1C1CCCC1	6.1	1.0	+	15.5	0.7	-0.3	-1.6	-13.2	-17.5
COc1ncnc2c1oc1nc(CC(C)C)c3c(c12)CC(C)(C)OC3	10.1	8.5	i	-2.9	-2.5	19.8*	x	x	x	R1A FP artifact=0.8;PKA-R1A act conf=3.3
Cc1ccc(NC(=O)c2cccc(S(=O)(=O)N3CCc4ccccc4C3)c2)nc1	3.3	-1.0	i	-1.2	-3.0	-4.3	x	x	x
Cc1ccc(O)c(C(=O)c2cc(C#N)c(=O)n(Cc3ccccc3)c2)c1	-17.0	8.5	+	7.2	14.0	-4.1	13.1	-3.3	16.7
CCOc1ccc(NS(=O)(=O)c2ccc(C(=O)NCC(c3cccs3)N3CCOCC3)cc2)cc1 (stereo unspecified)	-7.2	-1.9	i	-1.0	0.1	-5.0	x	x	x
CC(=O)NC12CC3CC(C1)CC(C(=O)Nc1nc4ccc(F)cc4s1)(C3)C2	-17.1	5.5	i	-0.8	3.0	-0.3	x	x	x
CN(C)CCn1c2c(c(SCC(=O)Nc3ccc4c(c3)OCCO4)nc1=O)CCCC2	5.1	0.9	i	0.6	-0.1	-7.5	x	x	x
Cc1cccc(-c2nnn3c2nc(NCCc2ccc(S(N)(=O)=O)cc2)c2ccccc23)c1	1.8	23.4	i	-11.1	0.5	0.8	x	x	x
O=Cc1cc2cc3c(cc2nc1Cl)OCCO3	x	x	x	x	-3.2	x	x	x	x
O=C(Nc1cccnc1)c1cccc(-c2cc3ccccc3oc2=O)c1	4.3	24.7	+	8.8	-1.1	6.2	115.2*	14.2	14.5
Cc1ccc(/C=C2\SC(=S)N(CCC(=O)NNC(=O)c3ccncc3)C2=O)cc1	x	5.5	+	13.6	6.2	x	10.3	-28.4	12.3
CC(C)Oc1cccc(C(=O)NC(=S)Nc2ccccc2N2CCOCC2)c1	-3.0	7.7	i	-2.4	-3.3	19.1*	x	x	x	R1A FP artifact=-3.9;PKA-R1A act conf=-3.4
COc1ccc(/C=C(\C#N)C(=O)OCCNC(=O)c2ccncc2)cc1	9.6	1.2	i	2.3	2.7	19.6*	x	x	x	R1A FP artifact=-1.4;PKA-R1A act conf=-1.8
CC(=O)c1ccc(N2CCN(C(=O)Cc3cccs3)CC2)cc1	-0.7	-4.8	+	87.6*	1.2	-9.2	-10.3	50.0*	-6.9
Cc1ccc(-c2nnn3c2nc(NCCc2ccc(S(N)(=O)=O)cc2)c2ccccc23)cc1	-0.2	36.2*	+	9.2	1.6	-1.5	46.4*	-137.0	-8.5
COC(=O)CN1C(=O)N/C(=C/c2ccc(OC)cc2)C1=O	7.0	-1.6	i	-5.8	-2.1	3.4	x	x	x
COc1ccc2nc(/C(C#N)=C\c3ccc(C(=O)O)cc3)[nH]c2c1	-0.4	11.1	+	13.2	22.9	1.4	32.9	-23.4	26.5
SMILES	PKA-R2B activ	CSN inh	Rpn11 inh	HNF4A DNA FP	TPT1 inhibitor	PKA-R1A act	Rpn11 confirm	MMP-2 counter	Thrombin FP	others
O=c1/c(=C/c2ccc(O)cc2)sc2n1CCCN=2	6.2	1.6	i	-1.7	-1.1	-8.1	x	x	x
N#Cc1cnc(SCC(=O)NNC(=O)COc2cccc3ccccc23)nc1N	4.7	1.3	+	13.1	51.2*	5.2	9.3	2.4	-0.4
NC(=O)C1CCN(C(=O)C(=O)c2cn(CC(=O)N3CCCC3)c3ccccc23)CC1	0.6	0.7	i	3.8	-2.6	20.3*	x	x	x	R1A FP artifact=1.3;PKA-R1A act conf=-1.7
Cc1ccc2nc(/N=C(\N)NC(=O)N3c4ccccc4Sc4ccccc43)nc(C)c2c1	-8.0	-3.1	+	13.6	-3.0	-14.3	-3.8	31.6	-14.4
COC(=O)c1ccc(SCC(=O)NCc2ccccc2)c([N+](=O)[O-])c1	-2.4	-5.9	i	0.1	-4.5	-6.8	x	x	x
CC1(C)Cc2c(c(N3CCOCC3)nc3sc(C(=O)Nc4ccc(Cl)cc4)c(N)c23)CO1	3.4	-4.2	i	1.6	2.6	5.0	x	x	x
COc1nc(N)c(C#N)c(-c2ccc(N(C)CCC#N)cc2)c1C#N	x	3.4	i	0.4	5.7	x	x	x	x
COc1ccc2cc(-c3csc(-c4cccnc4)n3)ccc2c1	-12.8	20.9	+	-0.9	0.0	1.9	9.2	-11.9	3.4
CCOC(=O)CNC(=S)N(Cc1ccco1)Cc1ccccc1Cl	3.3	6.1	i	0.8	2.7	3.0	x	x	x
O=C(C1CCC1)N1CCN(S(=O)(=O)c2ccccc2)CC1	4.6	-0.5	i	-2.1	-0.1	3.2	x	x	x

High-throughput results from PubChem BioAssay.
